Measurements reported in ChEMBL document CHEMBL4229344 (Eur J Med Chem, 2018).
The source made the active and inactive calls. The rule behind the calls is not given here.

Legend:
[1] = system: Tyrosine-protein kinase ABL1 (Homo sapiens), P00519 [T315I]; test: Binding affinity to human phosphorylated ABL1 T315I mutant (S229 to K512 residues) expressed in mammalian expression system assessed as residual binding level at 1 uM by Kinomescan method relative to control
Outline: (§1)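 Single-concentration (1 μM) competition-binding screen run by KINOMEscan against a panel of 468 purified kinases and mutants. The read-out is the relative binding activity of the test compound to each kinase.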

[2] = target: RAC-gamma serine/threonine-protein kinase (Homo sapiens) (UniProt Q9Y243); test: Binding affinity to wild-type human partial length AKT3 expressed in bacterial expression system assessed as residual binding level at 1 uM by Kinomescan method relative to control
RAC-gamma serine/threonine-protein kinase (Homo sapiens), sequence (Q9Y243 whole entry): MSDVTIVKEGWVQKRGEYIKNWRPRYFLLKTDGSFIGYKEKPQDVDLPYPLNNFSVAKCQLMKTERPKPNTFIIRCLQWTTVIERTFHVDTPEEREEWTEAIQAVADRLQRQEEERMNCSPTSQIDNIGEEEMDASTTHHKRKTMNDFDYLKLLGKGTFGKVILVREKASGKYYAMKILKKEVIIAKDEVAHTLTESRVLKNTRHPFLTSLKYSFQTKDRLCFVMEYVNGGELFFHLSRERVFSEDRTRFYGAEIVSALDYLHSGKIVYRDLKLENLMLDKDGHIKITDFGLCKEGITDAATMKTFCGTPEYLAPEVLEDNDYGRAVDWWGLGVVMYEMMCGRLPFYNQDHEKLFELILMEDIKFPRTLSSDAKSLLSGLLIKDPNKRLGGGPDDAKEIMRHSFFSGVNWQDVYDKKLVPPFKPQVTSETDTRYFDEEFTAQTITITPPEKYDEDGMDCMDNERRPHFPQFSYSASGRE
Outline: (§2)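 Kinome-wide competition binding screen against a panel of 468 purified kinases/mutants, with the test compound at a single concentration of 1 μM. Read-out is the relative binding activity of each kinase in the presence of compound.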

[3] = target: Peripheral plasma membrane protein CASK (Homo sapiens) (UniProt O14936); test: Binding affinity to wild-type human partial length CASK (M1 to H315 residues) expressed in mammalian expression system assessed as residual binding level at 1 uM by Kinomescan method relative to control; outline: as §2
Peripheral plasma membrane protein CASK (Homo sapiens), sequence (O14936 whole entry, the tested form may be a part): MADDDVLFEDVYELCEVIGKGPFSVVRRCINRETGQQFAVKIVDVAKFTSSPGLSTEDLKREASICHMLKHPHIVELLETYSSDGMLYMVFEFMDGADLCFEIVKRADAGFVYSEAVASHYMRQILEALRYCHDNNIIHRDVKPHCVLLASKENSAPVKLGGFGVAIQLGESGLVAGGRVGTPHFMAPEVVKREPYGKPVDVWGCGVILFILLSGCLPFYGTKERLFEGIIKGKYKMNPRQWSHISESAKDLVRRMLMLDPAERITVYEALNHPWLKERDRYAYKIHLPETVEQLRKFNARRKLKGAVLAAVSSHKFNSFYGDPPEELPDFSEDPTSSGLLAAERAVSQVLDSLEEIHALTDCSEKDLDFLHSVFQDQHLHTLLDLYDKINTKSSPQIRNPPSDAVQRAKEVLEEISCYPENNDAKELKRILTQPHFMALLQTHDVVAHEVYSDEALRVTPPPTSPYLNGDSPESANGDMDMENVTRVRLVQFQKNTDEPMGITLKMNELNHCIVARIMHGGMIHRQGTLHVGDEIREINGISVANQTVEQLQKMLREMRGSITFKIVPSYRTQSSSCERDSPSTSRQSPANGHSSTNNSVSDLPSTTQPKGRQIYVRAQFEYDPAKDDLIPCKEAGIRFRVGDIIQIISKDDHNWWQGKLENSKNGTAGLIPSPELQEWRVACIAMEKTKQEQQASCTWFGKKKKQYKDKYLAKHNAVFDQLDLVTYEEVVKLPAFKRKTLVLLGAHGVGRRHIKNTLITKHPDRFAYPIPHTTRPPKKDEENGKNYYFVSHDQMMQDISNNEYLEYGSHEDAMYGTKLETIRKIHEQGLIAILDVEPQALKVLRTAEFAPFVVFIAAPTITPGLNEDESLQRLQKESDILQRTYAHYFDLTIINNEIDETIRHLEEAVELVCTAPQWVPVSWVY

[4] = target: Cyclin-dependent kinase 3 (Homo sapiens) (UniProt Q00526); test: Binding affinity to wild-type human full length CDK3 (M1 to H305 residues) expressed in bacterial expression system assessed as residual binding level at 1 uM by Kinomescan method relative to control; outline: as §1
[5] = target: Cyclin-dependent kinase 4/cyclin D1 (Homo sapiens) (UniProt P11802+P24385); test: Binding affinity to wild-type human full length CDK4/cyclinD1 (M1 to E303 residues) expressed in mammalian expression system assessed as residual binding level at 1 uM by Kinomescan method relative to control; outline: as §1
[6] = target: Casein kinase I isoform gamma-3 (Homo sapiens) (UniProt Q9Y6M4); test: Binding affinity to wild-type human full length CSNK1G3 (M1 to K447 residues) expressed in bacterial expression system assessed as residual binding level at 1 uM by Kinomescan method relative to control
Outline: (§3)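 KINOMEscan competition binding against 468 purified kinases/mutants, test compound at 1 µM; residual binding relative to control.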

[7] = target: Ephrin type-A receptor 6 (Homo sapiens) (UniProt Q9UF33); test: Binding affinity to wild-type human partial length EPHA6 (Y700 to E1046 residues) expressed in bacterial expression system assessed as residual binding level at 1 uM by Kinomescan method relative to control; outline: as §2
[8] = target: Ephrin type-B receptor 4 (Homo sapiens) (UniProt P54760); test: Binding affinity to wild-type human partial length EPHB4 (H585 to G892 residues) expressed in bacterial expression system assessed as residual binding level at 1 uM by Kinomescan method relative to control
[9] = target: Glycogen synthase kinase-3 beta (Homo sapiens) (UniProt P49841); test: Binding affinity to wild-type human full length GSK3B (M1 to T433 residues) expressed in mammalian expression system assessed as residual binding level at 1 uM by Kinomescan method relative to control; outline: as §3
[10] = target: Mast/stem cell growth factor receptor Kit (Homo sapiens, UniProt P10721); test: Binding affinity to wild-type human partial length KIT (I571 to D952 residues) expressed in bacterial expression system assessed as residual binding level at 1 uM by Kinomescan method relative to control
[11] = target: Serine/threonine-protein kinase Nek5 (Homo sapiens) (UniProt Q6P3R8); test: Binding affinity to wild-type human partial length NEK5 (M1 to M279 residues) expressed in bacterial expression system assessed as residual binding level at 1 uM by Kinomescan method relative to control
Serine/threonine-protein kinase Nek5 (Homo sapiens), sequence (Q6P3R8 whole entry, the tested form may be a part): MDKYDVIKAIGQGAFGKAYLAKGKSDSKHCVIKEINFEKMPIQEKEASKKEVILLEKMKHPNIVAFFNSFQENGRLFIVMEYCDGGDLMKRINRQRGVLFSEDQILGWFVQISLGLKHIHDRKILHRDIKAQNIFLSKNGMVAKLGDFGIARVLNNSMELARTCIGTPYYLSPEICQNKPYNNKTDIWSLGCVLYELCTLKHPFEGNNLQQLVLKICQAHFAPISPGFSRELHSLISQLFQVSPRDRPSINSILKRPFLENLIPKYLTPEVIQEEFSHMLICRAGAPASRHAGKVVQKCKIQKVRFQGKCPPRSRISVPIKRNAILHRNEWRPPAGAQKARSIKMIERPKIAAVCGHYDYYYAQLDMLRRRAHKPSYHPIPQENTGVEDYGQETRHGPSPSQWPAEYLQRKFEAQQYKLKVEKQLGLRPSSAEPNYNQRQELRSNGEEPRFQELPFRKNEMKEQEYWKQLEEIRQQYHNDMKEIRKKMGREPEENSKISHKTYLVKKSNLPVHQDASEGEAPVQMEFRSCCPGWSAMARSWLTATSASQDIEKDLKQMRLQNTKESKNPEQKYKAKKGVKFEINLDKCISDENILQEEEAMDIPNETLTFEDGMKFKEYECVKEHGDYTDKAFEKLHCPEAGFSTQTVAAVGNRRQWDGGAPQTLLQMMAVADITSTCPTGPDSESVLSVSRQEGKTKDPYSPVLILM

[12] = target: Serine/threonine-protein kinase NLK (Homo sapiens) (UniProt Q9UBE8); test: Binding affinity to wild-type human full length NLK (M13 to E527 residues) expressed in bacterial expression system assessed as residual binding level at 1 uM by Kinomescan method relative to control; outline: as §3
[13] = system: Phosphatidylinositol 4,5-bisphosphate 3-kinase catalytic subunit alpha isoform (Homo sapiens), P42336 [E545K]; test: Binding affinity to human partial length PIK3CA E545K mutant (R108 to N1068 residues) expressed in mammalian expression system assessed as residual binding level at 1 uM by Kinomescan method relative to control
Outline: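 Kinome-wide single-concentration binding screen (KINOMEscan) at 1 μM against a panel of 468 purified kinases and mutants. Read-out is relative binding of each kinase compared with control. Selectivity across the panel was summarised as an S(10) score.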

[14] = target: Ribosomal protein S6 kinase alpha-1 (Homo sapiens) (UniProt Q15418); test: Binding affinity to wild-type human partial length N-terminal RSK1 Kinase domain 1 (M1 to E388 residues) expressed in bacterial expression system assessed as residual binding level at 1 uM by Kinomescan method relative to control
Ribosomal protein S6 kinase alpha-1 (Homo sapiens), sequence (Q15418 whole entry, the tested form may be a part): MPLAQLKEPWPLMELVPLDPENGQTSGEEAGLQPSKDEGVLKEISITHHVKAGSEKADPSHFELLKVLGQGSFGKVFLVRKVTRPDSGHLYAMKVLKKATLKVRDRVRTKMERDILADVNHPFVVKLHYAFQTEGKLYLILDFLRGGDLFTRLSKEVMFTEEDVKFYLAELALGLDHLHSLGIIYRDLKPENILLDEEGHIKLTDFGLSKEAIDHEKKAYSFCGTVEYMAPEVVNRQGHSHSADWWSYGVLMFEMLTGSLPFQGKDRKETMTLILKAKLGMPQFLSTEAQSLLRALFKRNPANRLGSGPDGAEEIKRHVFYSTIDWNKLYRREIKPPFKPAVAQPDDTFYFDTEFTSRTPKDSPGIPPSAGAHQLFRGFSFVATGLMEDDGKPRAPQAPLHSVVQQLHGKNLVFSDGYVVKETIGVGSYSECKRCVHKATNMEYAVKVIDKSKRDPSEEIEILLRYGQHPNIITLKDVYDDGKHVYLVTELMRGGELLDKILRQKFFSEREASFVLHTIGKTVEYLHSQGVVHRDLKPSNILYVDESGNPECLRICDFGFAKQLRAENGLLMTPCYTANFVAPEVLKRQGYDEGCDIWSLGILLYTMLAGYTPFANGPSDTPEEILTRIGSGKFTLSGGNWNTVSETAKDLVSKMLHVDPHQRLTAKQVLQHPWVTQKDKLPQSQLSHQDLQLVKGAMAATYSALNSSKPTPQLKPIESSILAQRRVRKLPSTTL

[15] = target: NUAK family SNF1-like kinase 2 (Homo sapiens) (UniProt Q9H093); test: Binding affinity to wild-type human partial length SNARK (P22 to A333 residues) expressed in mammalian expression system assessed as residual binding level at 1 uM by Kinomescan method relative to control
NUAK family SNF1-like kinase 2 (Homo sapiens), sequence (Q9H093 whole entry, the tested form may be a part): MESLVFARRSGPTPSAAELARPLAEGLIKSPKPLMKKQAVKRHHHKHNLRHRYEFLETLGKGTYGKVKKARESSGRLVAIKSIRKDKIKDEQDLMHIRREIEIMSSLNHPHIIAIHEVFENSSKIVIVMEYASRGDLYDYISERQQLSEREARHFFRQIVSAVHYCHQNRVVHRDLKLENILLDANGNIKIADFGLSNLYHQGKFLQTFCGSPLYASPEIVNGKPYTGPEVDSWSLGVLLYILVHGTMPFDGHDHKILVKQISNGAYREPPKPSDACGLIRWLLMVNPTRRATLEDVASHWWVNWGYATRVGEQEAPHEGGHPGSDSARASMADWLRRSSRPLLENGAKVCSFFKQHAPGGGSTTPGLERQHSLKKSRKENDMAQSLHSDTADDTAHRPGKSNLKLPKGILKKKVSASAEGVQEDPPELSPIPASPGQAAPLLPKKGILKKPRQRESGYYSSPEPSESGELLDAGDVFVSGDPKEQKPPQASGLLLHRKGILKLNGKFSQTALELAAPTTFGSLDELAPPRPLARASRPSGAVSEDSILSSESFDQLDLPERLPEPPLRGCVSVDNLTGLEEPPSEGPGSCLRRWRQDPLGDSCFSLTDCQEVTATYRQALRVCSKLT

[16] = target: Serine/threonine-protein kinase TAO1 (Homo sapiens) (UniProt Q7L7X3); test: Binding affinity to wild-type human partial length TAOK1 (M1 to A320 residues) expressed in mammalian expression system assessed as residual binding level at 1 uM by Kinomescan method relative to control
[17] = target: Vascular endothelial growth factor receptor 2 (Homo sapiens) (UniProt P35968); test: Binding affinity to wild-type human partial length VEGFR2 (R787 to P1253 residues) expressed in mammalian expression system assessed as residual binding level at 1 uM by Kinomescan method relative to control
Vascular endothelial growth factor receptor 2 (Homo sapiens), sequence (P35968 whole entry, the tested form may be a part): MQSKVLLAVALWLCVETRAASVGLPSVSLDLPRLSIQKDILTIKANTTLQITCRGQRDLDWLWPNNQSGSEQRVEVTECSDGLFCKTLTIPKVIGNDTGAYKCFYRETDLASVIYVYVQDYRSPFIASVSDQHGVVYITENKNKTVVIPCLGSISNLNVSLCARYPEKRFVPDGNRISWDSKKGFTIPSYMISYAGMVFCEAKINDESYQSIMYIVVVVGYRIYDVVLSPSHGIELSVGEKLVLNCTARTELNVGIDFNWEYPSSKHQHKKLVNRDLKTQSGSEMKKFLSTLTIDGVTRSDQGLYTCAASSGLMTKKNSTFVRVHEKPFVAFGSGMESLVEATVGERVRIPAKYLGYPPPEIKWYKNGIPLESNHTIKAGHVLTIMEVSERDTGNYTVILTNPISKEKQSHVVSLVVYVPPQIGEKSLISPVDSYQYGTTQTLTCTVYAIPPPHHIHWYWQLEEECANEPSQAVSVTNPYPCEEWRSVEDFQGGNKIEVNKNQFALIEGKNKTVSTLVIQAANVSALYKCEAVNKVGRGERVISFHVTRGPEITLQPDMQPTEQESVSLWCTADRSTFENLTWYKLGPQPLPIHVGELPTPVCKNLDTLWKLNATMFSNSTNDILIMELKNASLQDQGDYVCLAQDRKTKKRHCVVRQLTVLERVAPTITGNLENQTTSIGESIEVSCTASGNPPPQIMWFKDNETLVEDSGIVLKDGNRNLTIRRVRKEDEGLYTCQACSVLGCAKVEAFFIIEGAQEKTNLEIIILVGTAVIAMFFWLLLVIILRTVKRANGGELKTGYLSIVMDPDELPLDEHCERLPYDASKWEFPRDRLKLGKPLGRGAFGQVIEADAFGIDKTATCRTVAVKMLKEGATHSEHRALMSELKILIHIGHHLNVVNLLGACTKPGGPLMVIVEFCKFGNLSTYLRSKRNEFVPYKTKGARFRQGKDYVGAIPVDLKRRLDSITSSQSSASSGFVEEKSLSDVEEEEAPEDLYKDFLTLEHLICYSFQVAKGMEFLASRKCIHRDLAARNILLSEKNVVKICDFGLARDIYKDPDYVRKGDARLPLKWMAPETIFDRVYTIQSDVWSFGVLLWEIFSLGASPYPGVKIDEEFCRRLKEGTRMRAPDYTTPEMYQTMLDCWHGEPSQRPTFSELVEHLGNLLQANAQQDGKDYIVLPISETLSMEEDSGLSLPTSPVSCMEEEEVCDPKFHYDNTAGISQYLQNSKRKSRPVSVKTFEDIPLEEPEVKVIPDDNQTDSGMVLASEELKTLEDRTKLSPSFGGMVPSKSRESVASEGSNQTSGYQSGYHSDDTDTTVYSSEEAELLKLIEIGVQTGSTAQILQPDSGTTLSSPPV
Outline: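 KINOMEscan competition binding against a panel of 468 purified kinases/mutants, compound tested at 1 μM; readout is relative binding activity versus control.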

[18] = target: Platelet-derived growth factor receptor beta (Homo sapiens, UniProt P09619); test: Inhibition of PDGFRbeta (unknown origin) using poly(4:1 Glu,Tyr) peptide as substrate preincubated for 1 hr followed by addition of ATP and measured after 30 mins by ADP-Glo bioluminescence assay
[19] = system: EOL1; test: Antitumor activity against human EOL-1 cells xenografted in nu/nu mouse assessed as tumor growth inhibition at 50 mg/kg/day, ip; type: functional; settings: read-out: TGI
Outline: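 Female nu/nu mice (6 weeks) given subcutaneous right-flank injection of 5 million EOL-1 cells in PBS/Matrigel 1:1. At 200–400 mm3 tumors, randomized to groups of 6 and dosed daily i.p. for 14 days at 25, 50 or 100 mg/kg/d in 0.5% methylcellulose/0.4% Tween80. Tumor volume = W²×L/2, measured daily.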

[20] = system: NCI-H1703; test: Induction of apoptosis in human NCI-H1703 cells assessed as cleaved PARP expression level after 72 hrs in presence of PDGF-AA by Western blot analysis; type: functional, cell-based
Outline: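 Cells exposed to compound or DMSO for the stated periods, then lysed and immunoblotted for PARP and caspase-3 cleavage, with β-actin as loading control. NCI-H1703 stimulation used PDGF AA at 100 ng/mL.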

Cc1ccc(NC(=O)c2ccc(CN(CCN(C)C)C(=O)c3cccnc3)cc2)cc1Nc1nccc(-c2cccnc2)n1
Activity [1]: 100% | Activity [2]: 92% | Activity [3]: 87% | Activity [4]: 85% | Activity [5]: 100% | Activity [6]: 92% | Activity [7]: 92% | Activity [8]: 90% | Activity [9]: 87% | Activity [10]: 2.2% | Activity [11]: 99% | Activity [12]: 82% | Activity [13]: 87% | Activity [14]: 99% | Activity [15]: 100% | Activity [16]: 100% | Activity [17]: 92% | IC50 [18]: 6.11 µM | inhibition in vivo at 50 mg/kg/day [19]: 95.4% | Activity [20]: Active
